Assay results: ChEMBL document CHEMBL4334439, “Discovery, Optimization, and Target Identification of Novel Potent Broad-Spectrum Antiviral Inhibitors” (J Med Chem, 2019)
Active and inactive are the calls of the source. No cut-off for these calls is given here.

Tests used:
Hepatitis C virus [1] = assay: Antiviral activity against EGFP-fused HCV JFH-1 harboring K78E/E2-G451R/NS3-M260K/NS5A-T462I mutant infected in human Huh7.5.1 cells assessed as reduction in viral RNA level after 2 days by qRT-PCR analysis; type: functional, organism-based
Outline: (§1)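 Huh7.5.1 cells at 1×10^4/well, grown overnight at 37 °C. HCVcc was mixed with serially diluted compound (top 30 or 6 μM), given alone or with the named drug, and added to the cells. Viral RNA was read by qRT-PCR after 2 days. EC50 is the concentration giving 50% RNA reduction.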

Hepatitis C virus [2] = assay: Antiviral activity against HCV JFH-1 harboring K78E/E2-G451R/NS3-M260K/NS5A-T462I mutant infected in human Huh7.5.1 cells after 2 days by renilla luciferase reporter gene assay; type: functional, organism-based, Hepacivirus hominis; conditions: JFH-1, Huh-7.5.1, 48 h
Outline: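 Renilla luciferase reporter HCVcc (hRluc inserted in NS5A, aa 399/400) came from electroporated Huh7.5.1 supernatant. Virus plus serially diluted compound (top 30 or 6 μM) was added to Huh7.5.1 cells (1×10^4/well) and luminescence read. EC50 is 50% luminescence reduction.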

Hepatitis C virus [3] = assay: Antiviral activity against EGFP-fused HCV JFH-1 harboring K78E/E2-G451R/NS3-M260K/NS5A-T462I mutation infected in human Huh7.5.1 cells assessed as reduction in viral RNA level after 2 days in presence of ribavirin by qRT-PCR analysis; type: functional, organism-based; conditions: Hepacivirus hominis; outline: as §1
Hepatitis C virus [4] = assay: Antiviral activity against EGFP-fused HCV JFH-1 harboring K78E/E2-G451R/NS3-M260K/NS5A-T462I mutation infected in human Huh7.5.1 cells assessed as reduction in viral RNA level after 2 days in presence of cyclosporin A by qRT-PCR analysis; type: functional, organism-based; conditions: Hepacivirus hominis; outline: as §1
Hepatitis C virus [5] = assay: Antiviral activity against EGFP-fused HCV JFH-1 harboring K78E/E2-G451R/NS3-M260K/NS5A-T462I mutation infected in human Huh7.5.1 cells assessed as combination index after 2 days in presence of IFNalpha by qRT-PCR analysis; type: functional, Hepacivirus hominis
Outline: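 In HCVcc-infected Huh7.5.1 cells (1×10^4/well, overnight, 37 °C), compound was given at various concentrations alone or with the named approved antiviral. After 2 days HCV RNA was quantified by qRT-PCR to derive the combination index.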

Huh7.5.1 = assay: Antiviral activity against EGFP-fused HCV JFH-1 harboring K78E/E2-G451R/NS3-M260K/NS5A-T462I mutant infected in human Huh7.5.1 cells assessed as inhibition of viral entry at 0.01 uM preincubated for 2 hrs at 4 degC followed by virus/compound mixture wash-out and subsequent compound addition and measured up to 10 hrs at 37 degC; type: functional, cell-based
Outline: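 Time-of-addition: Huh7.5.1 cells were bound with HCVcc at 4 °C for 2 h. Unbound virus was removed, cells were shifted to 37 °C (T = 0), and compound was added at different time points afterwards. Anti-CD81 antibody served as the entry-inhibitor control.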

[6] = tested on: Severe fever with thrombocytopenia syndrome virus; assay: Antiviral activity against SFTSV infected in African green monkey Vero cells assessed as reduction in viral titre measured at 4 days post infection; type: functional; conditions: 96 h
[7] = Cytotoxicity against HEK293T cells infected with HIV pseudotyped virions assessed as decrease in cell viability after 48 hrs by WST1 assay; type: cell-based, HEK-293T; conditions: human
Outline: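 Cells seeded at 1 × 10^4 per well and cultured overnight at 37 °C, then incubated 48 h with serially diluted compounds. Viability read with WST-1 reagent as absorbance at OD450/OD630.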

[8] = Cytotoxicity against African green monkey Vero cells infected with RSV assessed as decrease in cell viability after 48 hrs by WST1 assay; type: cell-based; conditions: chlorocebus sabaeus
Outline: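 Cells at 1×10^4/well, cultured overnight at 37 °C, were incubated 48 h with serially diluted compound. Viability was read by WST-1 absorbance (OD450/OD630).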

[9] = Selectivity index, ratio of CC50 for HEK293T cells to EC50 for HIV pseudotyped virions infected in HEK293T cells; type: toxicity, cell-based; conditions: human, read-out: Ratio CC50/EC50
Outline: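 HIV pseudovirus made from VSVG plus env-deficient pNL4-3.luc.R-E- in HEK293T cells and diluted to 0.2 ng p24/ml. Target HEK293T cells were given compound 15 min before infection and lysed 48 h post-infection. CC50 by 48 h WST-1 viability (OD450/OD630).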

[10] = Selectivity index, ratio of CC50 for MDCK cells to EC50 for Gaussia tagged A/PR/08/34(H1N1) virus infected in MDCK cells; type: toxicity, cell-based; conditions: dog, read-out: Ratio CC50/EC50
Outline: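 MDCK cells seeded at 1×10^5/well overnight, infected with A/PR/08/34(H1N1)-Gaussia luciferase at MOI 0.1, then given 0.05–20 µM compound immediately. Virus read by luminescence or qRT-PCR at 24 hpi; EC50 at 50% signal reduction. CC50 by WST-1 (OD450/OD630) after 48 h of serially diluted compound.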

Homo sapiens = organism: Homo sapiens; assay: Binding affinity to C-terminal 6-His tagged recombinant human DHODH N-terminal domain delta29 mutant expressed in Escherichia coli BL21(DE3) assessed as reduction in pronase-mediated protein degradation incubated for 1 hr followed by pronase addition and measured after 15 mins by SDS-PAGE based Western blot analysis
Outline: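 DARTS used Δ29 human DHODH with a C-terminal His6 tag, expressed in E. coli BL21(DE3) and purified on HisTrap then Superdex200. Protein at 20 μg/ml in TNC buffer (50 mM Tris pH 8.0, 50 mM NaCl, 10 mM CaCl2) was incubated 1 h at RT with compound or DMSO. Pronase followed, 15 min at 37 °C; protease-inhibitor quench; anti-DHODH western blot.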

[11] = target: T1, Ribose-phosphate pyrophosphokinase 1 (Homo sapiens) (UniProt P60891); assay: Binding affinity to PRPS1 (unknown origin)
T1 sequence (whole entry): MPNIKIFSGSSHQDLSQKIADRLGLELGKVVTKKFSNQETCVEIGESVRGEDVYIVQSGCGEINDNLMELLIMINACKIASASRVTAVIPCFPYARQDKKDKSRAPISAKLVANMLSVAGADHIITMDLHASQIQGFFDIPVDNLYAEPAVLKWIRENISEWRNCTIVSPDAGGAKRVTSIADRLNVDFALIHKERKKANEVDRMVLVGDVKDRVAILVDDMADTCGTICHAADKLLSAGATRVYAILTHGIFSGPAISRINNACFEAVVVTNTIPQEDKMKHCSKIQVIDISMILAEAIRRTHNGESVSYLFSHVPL

Structure (SMILES): CCN(CC)c1ccc(Oc2ccc(-c3[nH]c4cccc(F)c4c(=O)c3C)cc2F)cc1
- Activity (Hepatitis C virus [1]; Hepacivirus hominis): Dose-dependent effect
- EC50 (Hepatitis C virus [1]; JFH-1, Huh-7.5.1, 48 h): 5 to 7 nM
- EC50 (Hepatitis C virus [2]): 4 to 7 nM
- Activity (Hepatitis C virus [3]): Dose-dependent effect
- Activity (Hepatitis C virus [4]): Dose-dependent effect
- CI (Hepatitis C virus [5]): >=10 - 50
- inhibition (Huh7.5.1): Active
- EC50 [6]: 300 nM
- CC50 at 48 h [7]: > 1250 nM
- CC50 at 48 h [8]: > 2500 nM
- selectivity ratio [9]: > 96
- selectivity ratio [10]: > 10
- Activity (Homo sapiens): Dose-dependent effect
- Activity [11]: inactive
